Experimental data taken from ChEMBL document CHEMBL3272177, “Hypolipidemic alkoxybenzoic acids” (1976).

What was measured:
Parameters in all cases: scale not given: the % may be the effect or the level left
Rattus norvegicus [1] = species on record: Rattus norvegicus; test: Reduction in triglyceride level in CFE rat […] at 0.025% of diet treated through diet for 6 days relative to control; assay type: functional, Serum
Outline: (§1)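 Compound dissolved in methanol-chloroform (1:3 v/v), mixed into ground rat chow at 0.1, 0.05 or 0.025% (w/w), and solvent evaporated; controls received solvent-treated chow. Rats fed ad libitum with water for 6 days, then killed fed and bled. Serum sterols and triglycerides measured by autoanalyzer. Values given as percent of control, mean ± SE; significance by Student's t test.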

Rattus norvegicus [2] = species on record: Rattus norvegicus; test: Reduction in triglyceride level in CFE rat […] in serum at 0.05% of diet treated through diet for 6 days relative to control; assay type: functional; outline: as §1
Rattus norvegicus [3] = species on record: Rattus norvegicus; test: Reduction in sterol level in CFE rat […] at 0.025% of diet treated through diet for 6 days relative to control; assay type: functional, Serum; outline: as §1
Rattus norvegicus [4] = species on record: Rattus norvegicus; test: Reduction in sterol level in CFE rat […] in serum at 0.1% of diet treated through diet for 6 days relative to control; assay type: functional; outline: as §1
Rattus norvegicus [5] = species on record: Rattus norvegicus; test: Reduction in sterol level in CFE rat […] in serum at 0.05% of diet treated through diet for 6 days relative to control; assay type: functional; outline: as §1
Rattus norvegicus [6] = species on record: Rattus norvegicus; test: Reduction in triglyceride level in CFE rat […] in serum at 0.1% of diet treated through diet for 6 days relative to control; assay type: functional; outline: as §1

Row | SMILES | Activity (Rattus norvegicus [1]) [%] | Activity (Rattus norvegicus [2]) [%] | Activity (Rattus norvegicus [3]) [%] | Activity (Rattus norvegicus [4]) [%] | Activity (Rattus norvegicus [5]) [%] | Activity (Rattus norvegicus [6]) [%]
1 | O=C(O)c1ccc(OCCCCCCCCCCCO)cc1 | 83 | 93 | 91 | 113 | 106 | 81
2 | COC(=O)c1ccc(OCCCCCCCCCCCCCCCO)cc1 | 98 | 104 | 96 | 93 | 98 | 89
3 | COC(=O)c1ccc(OCC2(C34CC5CC(CC(C5)C3)C4)SCCS2)cc1 | 94 | 83 | 94 | 93 | 89 | 112
4 | CCCCCCCCCCCCCC#CCOc1ccc(C(=O)OC)cc1 | 78 | 66 | 89 | 89 | 83 | 57
5 | CCCCCCCCCCCCCCCCOc1c(Br)cc(C(=O)OC)cc1Br | 96 | 103 | 94 | 82 | 94 | 88
6 | O=C(O)c1ccc(OC2C3CC4CC(C3)CC2C4)cc1 (configuration not stated) | 79 | 82 | 88 | 96 | 92 | 88
7 | CCCCNCCCCCCCCCCCOc1ccc(C(=O)OC)cc1.Cl | 87 | 71 | 100 | 89 | 96 | 66
8 | CCCCCCCCCCCC(=O)CCOc1ccc(C(=O)OC)cc1 | 78 | 61 | 100 | 81 | 93 | 61
9 | CCCCCCCCCCCCCC(C)(C)Oc1ccc(C(=O)O)cc1 | 127 | 105 | 92 | 100 | 120 | 83
10 | CCCCCCCCCCCC(Cl)CCOc1ccc(C(=O)OC)cc1 (configuration not stated) | 80 | 53 | 100 | 84 | 87 | 45
11 | COC(=O)c1ccc(OCCCCCCCCCCCOS(C)(=O)=O)cc1 | 79 | 81 | 105 | 91 | 105 | 72
12 | CCCCOCCCCCCCCCCCOc1ccc(C(=O)O)cc1 | 74 | 67 | 75 | 97 | 81 | 55
13 | CCCCCCCCCCCC(S)CCOc1ccc(C(=O)O)cc1 (configuration not stated) | 76 | 53 | 94 | 83 | 89 | 47
14 | COC(=O)c1ccc(OCCCCCCCCCCCCl)cc1 | 94 | 81 | 110 | 102 | 108 | 41
15 | O=C(O)c1ccc(OCC2CCCCCCCCCCC2)cc1 | 123 | 130 | 104 | 101 | 105 | 160
16 | CCCCCCCCCCCC(Cl)CCOc1ccc(C(=O)O)cc1 (configuration not stated) | 59 | 53 | 72 | 60 | 69 | 47
17 | COCCCCCCCCCCCOc1ccc(C(=O)OC)cc1 | 77 | 69 | 93 | 104 | 96 | 36
18 | CCSCCCCCCCCCCCOc1ccc(C(=O)OC)cc1 | 71 | 74 | 110 | 100 | 100 | 65
19 | C=CCCCCCCCC/C=C/CCCOc1ccc(C(=O)O)cc1 | 83 | 96 | 92 | 74 | 87 | 83
20 | CCCCCCCCCCCC(O)CCOc1ccc(C(=O)O)cc1 (configuration not stated) | 69 | 60 | 105 | 116 | 112 | 53
21 | CCCCCCCCCCCCCC(CC)Oc1ccc(C(=O)O)cc1 (configuration not stated) | 83 | 78 | 82 | 85 | 86 | 75

Row | SMILES | Activity (Rattus norvegicus [1]) [%] | Activity (Rattus norvegicus [2]) [%] | Activity (Rattus norvegicus [3]) [%] | Activity (Rattus norvegicus [4]) [%] | Activity (Rattus norvegicus [5]) [%] | Activity (Rattus norvegicus [6]) [%]
22 | O=C(O)c1ccc(OCCCCCCCCCCCCCCCOc2ccc(C(=O)O)cc2)cc1 | 64 | 77 | 97 | 94 | 103 | 51
23 | CCCCNC(=O)CCCCCCCCCCOc1ccc(C(=O)OC)cc1 | 95 | 97 | 99 | 96 | 100 | 81
24 | C=CCCCCCCCCCOc1ccc(C(=O)O)cc1 | 82 | 81 | 100 | 86 | 99 | 60
25 | CC[S+]([O-])CCCCCCCCCCCCCCCCOc1ccc(C(=O)O)cc1 (configuration not stated) | 87 | 80 | 89 | 94 | 81 | 55
26 | CCCCCCCCCCCC(CCOc1ccc(C(=O)O)cc1)SCc1ccccc1 (configuration not stated) | 92 | 79 | 109 | 92 | 100 | 69
27 | CCCCCCCC/C=C/CCCCCCCCOc1ccc(C(=O)OC)cc1 | 73 | 86 | 102 | 104 | 102 | 46
28 | CC(C)CCCC(C)CCCC(C)CCCC(C)CCOc1ccc(C(=O)O)cc1 (configuration not stated) | 110 | 104 | 87 | 71 | 84 | 72
29 | CCCCCCCCCCCC1OC1CCCOc1ccc(C(=O)O)cc1 (configuration not stated) | 74 | 52 | 90 | 85 | 85 | 55
30 | O=C(O)c1ccc(OCCCCCCCCCCCCCCCCS)cc1 | 51 | 35 | 82 | 83 | 82 | 37
31 | CCCCCCCCCCCCC(C)(C)Oc1ccc(C(=O)O)cc1 | 77 | 79 | 100 | 97 | 90 | 87
32 | CCSCCCCCCCCCCCOc1ccc(C(=O)O)cc1 | 60 | 56 | 74 | 76 | 70 | 48
33 | CCCCCCCCCCCC(C)(C)Oc1ccc(C(=O)O)cc1 | 74 | 80 | 90 | 83 | 88 | 63
34 | O=C(O)c1ccc(OCCCCCCCCCCCCS)cc1 | 61 | 46 | 88 | 79 | 81 | 26
35 | CCCCCCCCCCC/C=C/CCCOc1ccc(C(=O)O)cc1 | 76 | 76 | 75 | 69 | 67 | 59
36 | COC(=O)c1ccc(OCCCCCCCCCCCSCc2ccccc2)cc1 | 64 | 49 | 91 | 87 | 85 | 58
37 | CCCCNCCCCCCCCCCCOc1ccc(C(=O)OC)cc1 | 104 | 88 | 102 | 96 | 95 | 114
38 | CCCCCCCCCCCCCCC(C)Oc1ccc(C(=O)O)cc1 (configuration not stated) | 92 | 72 | 90 | 84 | 85 | 70
39 | O=C(O)c1ccc(OCCCCCCCCCCCS)cc1 | 61 | 47 | 44 | 80 | 74 | 44
40 | O=C(O)c1ccc(OCCCCCCCCCCCSCc2ccccc2)cc1 | 71 | 55 | 88 | 77 | 75 | 41
41 | CCCCCCCCCCCCCCCCOc1ccc(C(=O)O)cc1Cl | 69 | 87 | 108 | 103 | 97 | 75
42 | CCCCCCCCCCCCCCCCOc1c(I)cc(C(=O)O)cc1I | 96 | 86 | 94 | 93 | 85 | 105
